The test system of test [1] is MCF7. Briefly: Antiproliferative activity against human MCF-7 cells at 0.63 uM to 10 uM after 20 to 140 hrs. It counts as functional, cell-based. The note with it: TDE = time-dependent effect. In short, it runs like this: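 MCF-7 cells in DMEM with 5% FBS, seeded at 7500 cells/mL and grown 3 days before compound addition. Exposed to a range of concentrations for up to 144 h. Biomass measured by glutaraldehyde fixation, crystal violet staining, ethanol extraction and absorbance at 590 nm. Expressed as corrected T/C % = (T−C0)/(C−C0)·100.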

In test [2] the test system is MCF7. In words: Cytotoxicity against human MCF7 cells assessed as growth inhibition after 72 hrs. To be noted: MCF7, 72 h.
The subject of another test is MDA-MB-231. Briefly: Cytotoxicity against human MDA-MB-231 cells assessed as growth inhibition after 72 hrs. The note with it: MDA-MB-231, 72 h.
Test [3] concerns Mus musculus. In words: Antiinflammatory activity against xylene-induced ear edema in Kunming mouse assessed as reduction in ear swelling thickness at 100 mg, ip administered 2 hrs post challenge measured after 30 mins. It counts as functional. In short, it runs like this:
(§1)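 Male Kunming mice (~20 g), fasted 12 h, groups of 6. Compound given i.p.; 30 min later 0.015 mL xylene applied to front and back surfaces of right ear, left ear as control. Killed 2 h after xylene; 7 mm circular ear sections weighed and measured. Swelling taken as weight and thickness over untreated left ear. Mean ± S, one-way ANOVA.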

The test system of test [4] is Mus musculus. Briefly: Antiinflammatory activity against xylene-induced ear edema in Kunming mouse assessed as reduction in ear swelling weight at 100 mg, ip administered 2 hrs post challenge measured after 30 mins. It counts as functional. In short, it runs like this:
as §1

The target in test [5] is Prostaglandin G/H synthase 1 (Ovis aries) (UniProt P05979). In words: Inhibition of ovine COX-1 at 10 uM by ELISA relative to licofelone. A general note: In an ELISA, binding on a coated surface is turned into a signal by an enzyme label.
The target of test [6] is Prostaglandin G/H synthase 2 (Homo sapiens) (UniProt P35354). In words: Inhibition of human COX-2 at 10 uM by ELISA relative to licofelone.
Test [7] has as its system Mus musculus. In words: Antiinflammatory activity against xylene-induced ear edema in Kunming mouse assessed as reduction in ear swelling weight at 200 mg, […]. It counts as functional.
Test [8] has as its system Mus musculus. In words: Antiinflammatory activity against xylene-induced ear edema in Kunming mouse assessed as reduction in ear swelling thickness at 200 mg, ip administered 2 hrs post challenge measured after 30 mins. It counts as functional. Summed up: as §1
For test [9], the system named is Mus musculus. In words: Antiinflammatory activity against xylene-induced ear edema in Kunming mouse assessed as reduction in ear swelling weight at 25 mg, […]. The test is classed as functional.
Test [10] deals with Mus musculus. Briefly: Antiinflammatory activity against xylene-induced ear edema in Kunming mouse assessed as reduction in ear swelling thickness at 25 mg, ip administered 2 hrs post challenge measured after 30 mins. The test is classed as functional. Summed up:
as §1

The subject of test [11] is Mus musculus. In words: Antiinflammatory activity against xylene-induced ear edema in ip dosed Kunming mouse assessed as reduction in ear swelling administered 2 hrs post challenge measured after 30 mins. The test is classed as functional, organism-based. In short, it runs like this:
as §1

pIC50: −log10 of the molar value. A value given as a limit tells only on which side of the number the result lay.

Take `CC1(C)Cc2c(-c3ccccc3)c(-c3ccc(Cl)cc3)c(C(=O)COC=O)n2C1`: the Activity entry with MCF7 [1] was “tde”. Besides, the pIC50 (usually −log10 of the IC50, conventionally taken in molar units) with MCF7 [2] was 5.82; with MDA-MB-231 it was 5.74. For the same molecule, the “inhibition (INH)” value is recorded as 20.3% in the test on Mus musculus [3] and 19.3% in the test on Mus musculus [4]. In addition, the inhibition (as a rule, how much of the control response was suppressed) in test [5] was found to be 11%; in test [6], 9%.
`COc1ccccc1C(=O)OCC(=O)c1c(-c2ccc(Cl)cc2)c(-c2ccccc2)c2n1CC(C)(C)C2`: the negative logarithm of the IC50 (pIC50) is 5.35 in the test with MCF7 [2] and less than 4.30 in the test with MDA-MB-231. The “inhibition (INH)” value in the test on Mus musculus [3] stood at 18.1%; in the test on Mus musculus [4], 31.6%.
Consider `CCCCCC(=O)c1c(-c2ccc(Cl)cc2)c(-c2ccccc2)c2n1CC(C)(C)C2`, for which the negative logarithm of the IC50 (pIC50) with MCF7 [2] is 5.27; with MDA-MB-231, 4.50. Further, the “inhibition (INH)” value is listed as 37% in the test with Mus musculus [3] and 14% in the test on Mus musculus [4]. Moreover, the inhibition in [5] amounted to 11%; in test [6], 9%.
For the molecule `Cc1cc(C(=O)OCC(=O)c2c(-c3ccc(Cl)cc3)c(-c3ccccc3)c3n2CC(C)(C)C3)cc([N+](=O)[O-])c1`, the “inhibition (INH)” value in the test on Mus musculus [3] was 26.8%; in the test with Mus musculus [4] it was 7%.
Consider `CC1(C)Cc2c(-c3ccccc3)c(-c3ccc(Cl)cc3)c(C(=O)COC(=O)c3ccc(Cl)cc3)n2C1`, for which the pIC50 in the test with MCF7 [2] is 5.41; in the test with MDA-MB-231, less than 4.30. Moreover, the “inhibition (INH)” value in the test on Mus musculus [3] is 29.7%; with Mus musculus [4], 24.6%.
For `O=c1[nH]cc(F)c(=O)[nH]1` [FLUOROURACIL], the pIC50 in the test on MCF7 [2] is 5.33; with MDA-MB-231 it was 5.02.
The corresponding values for `CC1(C)Cc2c(-c3ccccc3)c(-c3ccc(Cl)cc3)cn2C1` are 5.25 and 4.71.
With `Cc1ccc(-c2cc(C(F)(F)F)nn2-c2ccc(S(N)(=O)=O)cc2)cc1` [CELECOXIB], the “inhibition (INH)” value in the test with Mus musculus [3] is reported as 47.9%; in the test on Mus musculus [4], 46.3%.
Regarding `CC1(C)Cc2c(-c3ccccc3)c(-c3ccc(Cl)cc3)c(C(=O)COC(=O)Cc3ccc(Cl)cc3)n2C1`, the pIC50 is 5.15 in the test with MCF7 [2] and less than 4.30 in the test on MDA-MB-231. Also, the “inhibition (INH)” value stood at 37% in the test with Mus musculus [3] and 35.1% in the test with Mus musculus [4].
Taken in the same sequence, the figures for `Cc1ccc(C(=O)OCC(=O)c2c(-c3ccc(Cl)cc3)c(-c3ccccc3)c3n2CC(C)(C)C3)cc1` were less than 4.30, less than 4.30, 21% and 22.8%.
On to `CC1(C)Cc2c(-c3ccccc3)c(-c3ccc(Cl)cc3)c(C(=O)COC(=O)c3ccc([N+](=O)[O-])cc3)n2C1`, for which the pIC50 is 5.32 in the test on MCF7 [2] and 5.14 in the test with MDA-MB-231. In addition, the “inhibition (INH)” value is recorded as 6.5% in the test on Mus musculus [3] and 1.8% with Mus musculus [4].
The corresponding values for `CC1(C)Cc2c(-c3ccccc3)c(-c3ccc(Cl)cc3)c(C(=O)COC(=O)Cc3ccccc3)n2C1` are 5.33, less than 4.30, 35.8% and 26.3%.
Taken in the same sequence, the figures for `Cc1ccccc1C(=O)OCC(=O)c1c(-c2ccc(Cl)cc2)c(-c2ccccc2)c2n1CC(C)(C)C2` were 5.21, 4.89, 34.1% and 12.3%.
Take `CC(=O)c1c(-c2ccc(Cl)cc2)c(-c2ccccc2)c2n1CC(C)(C)C2`: in the test with MCF7 [1], the Activity result is “tde”. For the same molecule, the pIC50 with MCF7 [2] was 5.70; in the test on MDA-MB-231, 5.48. In addition, the “inhibition (INH)” value with Mus musculus [3] amounted to 50.7%; in the test on Mus musculus [4] it was 54.4%. Moreover, the values for the inhibition in [5] and in test [6] were 11% and 9%, respectively.
In the case of `CC1(C)Cc2c(-c3ccccc3)c(-c3ccc(Cl)cc3)c(C(=O)COC(=O)c3ccccc3O)n2C1`, the pIC50 was 5.09 in the test with MCF7 [2] and less than 4.30 with MDA-MB-231. In addition, the “inhibition (INH)” value in the test with Mus musculus [3] is recorded as 14.5%; in the test on Mus musculus [4], 31.6%.
Consider `CC1(C)Cc2c(-c3ccccc3)c(-c3ccc(Cl)cc3)c(CC(=O)O)n2C1` [LICOFELONE], for which the “inhibition (INH)” value came out at 77.2% in the test on Mus musculus [7]; 74.6% in the test with Mus musculus [8]; 33.3% with Mus musculus [9]; 52.2% in the test with Mus musculus [3]; 43.9% with Mus musculus [4]; 49.2% in the test on Mus musculus [10]. Further, the pIC50 in the test on MCF7 [2] was 5.26; in the test with MDA-MB-231, 4.44. In addition, in the test with Mus musculus [11], the inhibition result was “Dose-dependent effect”.
Consider `CC(=O)OCC(=O)c1c(-c2ccc(Cl)cc2)c(-c2ccccc2)c2n1CC(C)(C)C2`, for which the negative logarithm of the IC50 (pIC50) in the test with MCF7 [2] is 5.60; in the test with MDA-MB-231, 5.36. Besides, the entries for the “inhibition (INH)” value in the test on Mus musculus [3] and in the test on Mus musculus [4] were 37% and 19.3%, respectively. The inhibition in test [5] amounted to 11%; in test [6] it was 9%.
With `CC1(C)Cc2c(-c3ccccc3)c(-c3ccc(Cl)cc3)c(C(=O)COC(=O)c3cccc(Cl)c3)n2C1`, the pIC50 was 5.28 in the test on MCF7 [2] and less than 4.30 in the test with MDA-MB-231. Also, the “inhibition (INH)” value in the test with Mus musculus [3] is recorded as 1.4%; in the test with Mus musculus [4] it was 3.5%.
Regarding `CC(C)Cc1ccc(C(C)C(=O)O)cc1` (stereo unspecified) [IBUPROFEN], the “inhibition (INH)” value in the test on Mus musculus [3] came out at 54.3%; in the test with Mus musculus [4], 51.2%.
For the molecule `CCC(=O)c1c(-c2ccc(Cl)cc2)c(-c2ccccc2)c2n1CC(C)(C)C2`, the figures for the pIC50 with MCF7 [2] and in the test on MDA-MB-231 were 5.06 and 4.72, respectively. Also, the “inhibition (INH)” value in the test with Mus musculus [3] amounted to 22.5%; in the test with Mus musculus [4], 24.6%. The inhibition in test [5] came to 11%; in test [6], 9%.
Turning to `CCC(=O)OCC(=O)c1c(-c2ccc(Cl)cc2)c(-c2ccccc2)c2n1CC(C)(C)C2`, the Activity entry with MCF7 [1] was “tde”. For the same molecule, the pIC50 in the test with MCF7 [2] is 5.77; in the test on MDA-MB-231, 5.51. Besides, the “inhibition (INH)” value with Mus musculus [3] is reported as 12.3%; in the test on Mus musculus [4] it was 3.5%. Also, the inhibition in test [5] worked out at 11%; in [6] it was 9%.
Turning to `COc1ccc(C(=O)OCC(=O)c2c(-c3ccc(Cl)cc3)c(-c3ccccc3)c3n2CC(C)(C)C3)cc1`, the results for the pIC50 with MCF7 [2] and in the test on MDA-MB-231 were 4.92 and less than 4.30, respectively. Besides, the “inhibition (INH)” value was 10.1% with Mus musculus [3] and 15.8% in the test with Mus musculus [4].
The corresponding values for `CC1(C)Cc2c(-c3ccccc3)c(-c3ccc(Cl)cc3)c(C(=O)COC(=O)c3ccc(Cl)cc3Cl)n2C1` are 5.17, less than 4.30, 8% and 43.9%.
Consider `CC1(C)Cc2c(-c3ccccc3)c(-c3ccc(Cl)cc3)c(C(=O)CCl)n2C1`, for which the pIC50 in the test with MCF7 [2] was 5.24; in the test with MDA-MB-231 it was 4.45. Besides, the “inhibition (INH)” value is recorded as 24.6% with Mus musculus [3] and 28.1% with Mus musculus [4]. Also, the values for the inhibition in test [5] and in test [6] were 11% and 9%, respectively.
For `CC1(C)Cc2c(-c3ccccc3)c(-c3ccc(Cl)cc3)c(C(=O)COC(=O)c3ccccc3Cl)n2C1`, the pIC50 is 5.28 with MCF7 [2] and 4.50 with MDA-MB-231. Further, the “inhibition (INH)” value in the test on Mus musculus [3] was 20.3%; with Mus musculus [4], 12.3%.
The corresponding values for `Cc1cccc(C(=O)OCC(=O)c2c(-c3ccc(Cl)cc3)c(-c3ccccc3)c3n2CC(C)(C)C3)c1` are 5.42, less than 4.30, 50.7% and 17.5%.

For the origin of these results see ChEMBL document CHEMBL1687893 (Eur J Med Chem, 2011).
